High-throughput results from PubChem BioAssay.
Compounds with a hit are over-represented: about 2.1% of the library has one in this group of screens.
EWS-Fli inh: EWS/Fli-driven NR0B1 reporter inhibitors, primary screen, A673 cells, NR0B1 luciferase, luminescence, MLPCN library; inhibition, % at 12.6 µM; viability-normalised; AID 651661, 2012; 0.67% of 350,000 active;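 active = mean inhibition of at least 50% after viability correction, with every replicate also passing that limit; inconclusive = mean reaches 50% but only one of two replicates passes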;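 also: firefly luciferase signal divided by Alamar Blue viability fluorescence both relative to DMSO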
aSyn UTR inh: MLPCN primary screen, SNCA 5' untranslated region | alpha-synuclein 5'UTR reporter, inhibitor activity | inhibition, % (tested at 7.5 µM) | 0.82% of 300,000 active; in the data active = inhibition above about 60%; inconclusive = no clear call, values can overlap the other calls;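 also: H4 neuroglioblastoma cells stably carrying SNCA 5'UTR luciferase fusion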
EBV LMP1 NFkB: EBV LMP1-driven NF-kappaB luciferase reporter inhibitors, primary screen, cell-based, luminescence, single point | AID 504558, 2011 | 0.69% of 350,000 active | LMP1-induced NF-kappaB luciferase reporter cells | inhibition, % at 12.5 µM; in the data active = inhibition above about 41%; inconclusive = no clear call, values can overlap the other calls
FN deposition inh: inhibitors of fibronectin matrix deposition, primary screen, AH1F cells, Alexa488-fibronectin fluorescence, plate reader; AH1F fibroblasts, overnight; inhibition, % at 12.6 µM; 0.086% of 350,000 active; AID 743247, 2014;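 active = mean inhibition across replicates of 30% or more, regardless of how many single replicates reach that level; inconclusive = mean under 30% yet at least half of replicates reach 30%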
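material = AH1F fibroblast monolayer depositing Alexa488-labelled fibronectin into matrix | amount = 10000 AH1F cells/well | buffer or medium = DMEM plus 2% serum, read in PBS | incubation = 1 h cell adhesion before compound, then overnight fibronectin incubation | detection = fluorescence at 485 nm excitation, 525 nm emission | evaluation = percent inhibition as loss of matrix-bound fibronectin fluorescence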
Shn3 3UTR inh: reduction of Shn3 3'UTR firefly luciferase signal, primary screen, Schnurri-3 inhibitor project, cell-based, Clone20 osteoblasts, set 2; Clone20 osteoblast Shn3 3'UTR firefly luciferase, 24 h; inhibition, % at 12.5 µM; 0.52% of 360,000 active; AID 588674, 2011;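 active = mean inhibition of at least 75% with every replicate also reaching 75%; inconclusive = mean inhibition at least 75% but some replicate below; inactive = mean inhibition below 75%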
PAX8 inh HTS: inhibitors of PAX8-driven TPO luciferase reporter, primary screen, RMG-I cells, single concentration; AID 652154, 2013; 1.2% of 360,000 active; inhibition, % at 12.6 µM; SteadyGlo, 24 h;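 active = mean replicate inhibition at least 60% with every replicate also reaching 60%; inconclusive = only one of the two criteria is met; inactive = mean below 60% and not all replicates reaching 60%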;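 also: luciferase light reporting Pax8 driven TPO promoter activity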
A number is an active result; . = inactive; ? = inconclusive; / = no result given.

SMILES | EWS-Fli inh | aSyn UTR inh | EBV LMP1 NFkB | FN deposition inh | Shn3 3UTR inh | PAX8 inh HTS
COc1ccccc1N1CCN(c2nnc(-c3ccc(F)cc3)c3ccccc23)CC1 | / | . | . | / | . | /
COc1ccccc1NC(c1cccnc1)c1ccc2cccnc2c1O (stereo unspecified) | . | . | . | . | . | .
O=C(Cn1ncc(Cl)c(Cl)c1=O)c1ccc(Cl)cc1 | / | . | . | / | . | .
O=C(NCCc1ccccc1)C(c1cccs1)N(C(=O)CCl)c1ccc(Cl)cc1 (stereo unspecified) | / | . | . | . | . | 110.7
CN(C)CCCN(C(=O)c1ccc(S(=O)(=O)N2CCc3ccccc3C2)cc1)c1nc2c(F)cc(F)cc2s1 | / | . | . | / | . | /
C[C@H](O)C#Cc1ccc2c(c1)O[C@H](CN(C)Cc1ccc(-c3ccccc3)cc1)[C@H](C)CN([C@@H](C)CO)S2(=O)=O | . | / | / | / | / | 81
COc1ccc(C(=O)Nn2c(SCC(=O)NCc3ccccc3)nc3ccccc3c2=O)cc1 | / | 77 | . | / | . | .
COc1ccc2nc(NC(=O)C3CCN(S(=O)(=O)c4cccc5nsnc45)CC3)sc2c1 | / | / | . | . | . | 62.9
COc1cc2c(c(OC)c1OC)-c1ccc(SC)c(=O)cc1C(NC(=O)C(F)(F)F)CC2 (stereo unspecified) | . | / | . | / | . | 87
CN1CCc2c(n(CC(O)CNCc3ccccc3)c3ccccc23)C1=O (stereo unspecified) | . | . | . | . | . | .
Cc1cc(C2CCCCC2)n(O)c(=O)c1 | . | / | . | . | . | 73
Cc1ccc(NC(=O)c2ccc(S(=O)(=O)N3CCOCC3)cc2)cc1 | . | . | . | . | . | .
C[C@H]1CCCCO[C@H](CN(C)C(=O)Nc2ccc(C(F)(F)F)cc2)[C@@H](C)CN([C@@H](C)CO)C(=O)c2cc(NC(=O)CCC(F)(F)F)ccc2O1 | . | / | / | / | / | 87.3
Cc1ccccc1NC(=O)C(Cl)=C(Cl)Cl | . | . | 90 | . | . | 94
Cc1ccc(S(=O)(=O)N(C)C[C@H]2Oc3ncc(C#CC4(O)CCCC4)cc3C(=O)N([C@@H](C)CO)C[C@H]2C)cc1 | . | / | / | . | / | /
O=c1[nH]c2cc(Cl)c(Br)cc2o1 | . | / | 68.4 | . | . | .
COc1cccc(/C=N/NC(=S)Nc2cccc(C(=O)O)c2)c1O | 61.2 | ? | . | . | . | .
CN(CC(O)COc1ccc(OCC(O)CN(C)C2CCCCC2)cc1)C1CCCCC1 (stereo unspecified) | / | . | . | / | . | /
CCC(=O)NC(c1ccc(C)cc1)c1cc([N+](=O)[O-])c2cccnc2c1O (stereo unspecified) | / | 64 | . | . | . | .
CCCCn1c(-c2nonc2NC(=O)c2ccccc2Cl)nc2ccccc21 | . | / | . | . | 89 | .
O=c1cc(O)c2sc3nc(-c4ccccc4)cc(C(F)(F)F)c3c2[nH]1 | / | . | . | . | . | .
O=c1c2c(nc3c(-c4ccccc4)c[nH]n13)CCC2 | / | . | . | . | . | /
O=C1c2ccccc2CN1CCNC(=S)NC1CCCCC1 | . | . | 49.4 | . | . | .
Cc1ccc(Nc2c(-c3ccccn3)nc3cccc(C)n23)cc1 | . | . | . | . | 90 | .
O=C1N[C@H](Cc2ccccc2)COC(=O)[C@@H](Cc2ccc(F)cc2)CC/C=C/C[C@H]1CC(=O)N(CCO)Cc1ccccc1 | . | / | . | . | . | .
COc1ccc(OC)c(CCNC(=O)CCn2nc(C)c3c(C)n(-c4ccccc4)nc3c2=O)c1 | / | . | 55 | . | . | .
O=C(CCCCCN1C(=O)c2ccccc2C1=O)Nc1ccccc1 | / | . | . | / | . | /
COc1ccccc1-c1ccc2c(c1)O[C@@H](CN(C)CC1CC1)[C@H](C)CN([C@@H](C)CO)S2(=O)=O | . | / | / | / | / | /
